ChEMBL document CHEMBL1649119, “Daptomycin pharmacokinetics in adult oncology patients with neutropenic fever” (Antimicrob Agents Chemother, 2009)

Key:
[1] = Cmax in old healthy human at 4 mg/kg, iv administered as single dose 30 mins infusion; assay type: ADME, organism-based; design: dose 4 mg/kg, route intravenous; details: in vivo
[2] = Renal clearance in adult human subjects at 6 mg/kg, iv administered as single dose 30 mins infusion; assay type: ADME, organism-based, Kidney; design: dose 6 mg/kg, route intravenous; details: in vivo, read-out: CL_renal (converted)
[3] = Half life in healthy human at 8 mg/kg, iv administered as 30 mins infusion every 24 hrs measured on day 14; assay type: ADME, organism-based; design: dose 8 mg/kg, route intravenous; details: in vivo
[4] = AUC (0 to infinity) in old healthy human at 4 mg/kg, iv administered as single dose 30 mins infusion; assay type: ADME, organism-based; design: dose 4 mg/kg, route intravenous, time infinity; details: plasma
[5] = Half life in healthy human subjects at 10 mg/kg, iv administered as 30 mins infusion every 24 hrs measured on day 1; assay type: ADME, organism-based; design: dose 10 mg/kg, route intravenous; details: in vivo
[6] = AUC (0 to infinity) in morbidly obese adult human at 4 mg/kg, iv administered as single dose 30 mins infusion; assay type: ADME, organism-based; design: time infinity, dose 4 mg/kg, route intravenous; details: plasma
[7] = Volume of distribution at steady state in old healthy human at 4 mg/kg, iv administered as single dose 30 mins infusion; assay type: ADME, organism-based; design: dose 4 mg/kg, route intravenous; details: in vivo, read-out: Vdss
[8] = Volume of distribution at steady state in nonobese human at 4 mg/kg, iv administered as single dose 30 mins infusion; assay type: ADME, organism-based; design: dose 4 mg/kg, route intravenous; details: in vivo, read-out: Vdss
[9] = Clearance in healthy human subjects at 6 mg/kg, iv administered as 30 mins infusion every 24 hrs measured on day 1; assay type: ADME, organism-based; design: dose 6 mg/kg, route intravenous; details: in vivo
[10] = Half life in healthy human subjects at 12 mg/kg, iv administered as 30 mins infusion every 24 hrs measured on day 4; assay type: ADME, organism-based; design: dose 12 mg/kg, route intravenous; details: in vivo
[11] = Apparent volume of distribution during terminal phase in healthy human at 8 mg/kg, iv administered as 30 mins infusion every 24 hrs measured on day 14; assay type: ADME, organism-based; design: dose 8 mg/kg, route intravenous; details: in vivo
[12] = Plasma concentration in morbidly obese adult human at 4 mg/kg, iv administered as single dose 30 mins infusion measured after 24 hrs; assay type: ADME, organism-based; design: dose 4 mg/kg, route intravenous
[13] = Renal clearance in adult human with hepatic impairment at 6 mg/kg, iv administered as single dose 30 mins infusion; assay type: ADME, organism-based, Kidney; design: dose 6 mg/kg, route intravenous; details: in vivo, read-out: CL_renal (converted)
[14] = Cmax in young healthy human at 4 mg/kg, iv administered as single dose 30 mins infusion; assay type: ADME, organism-based; design: dose 4 mg/kg, route intravenous; details: in vivo
[15] = AUC (0 to infinity) in healthy human subjects at 10 mg/kg, iv administered as 30 mins infusion every 24 hrs measured on day 1; assay type: ADME, organism-based; design: time infinity, dose 10 mg/kg, route intravenous; details: plasma
[16] = Renal clearance in healthy adult human at 6 mg/kg, iv administered as single dose 30 mins infusion; assay type: ADME, organism-based, Kidney; design: dose 6 mg/kg, route intravenous; details: in vivo, read-out: CL_renal (converted)
[17] = AUC (0 to infinity) in healthy human subjects at 12 mg/kg, iv administered as 30 mins infusion every 24 hrs measured on day 4; assay type: ADME, organism-based; design: time infinity, dose 12 mg/kg, route intravenous; details: plasma
[18] = Half life in healthy human at 4 mg/kg, iv administered as 30 mins infusion every 24 hrs measured on day 1; assay type: ADME, organism-based; design: dose 4 mg/kg, route intravenous; details: in vivo
[19] = Apparent volume of distribution during terminal phase in healthy human subjects at 12 mg/kg, iv administered as 30 mins infusion every 24 hrs measured on day 14; assay type: ADME, organism-based; design: dose 12 mg/kg, route intravenous; details: in vivo
[20] = Half life in healthy human at 4 mg/kg, iv administered as single dose 30 mins infusion; assay type: ADME, organism-based; design: dose 4 mg/kg, route intravenous; details: in vivo
[21] = AUC (0 to infinity) in healthy human at 8 mg/kg, iv administered as 30 mins infusion every 24 hrs measured on day 14; assay type: ADME, organism-based; design: time infinity, dose 8 mg/kg, route intravenous; details: plasma
[22] = Cmax in healthy human subjects at 8 mg/kg, iv administered as 30 mins infusion every 24 hrs measured on day 1; assay type: ADME, organism-based; design: dose 8 mg/kg, route intravenous; details: in vivo
[23] = Clearance in healthy human at 6 mg/kg, iv administered as 30 mins infusion every 24 hrs measured on day 7; assay type: ADME, organism-based; design: dose 6 mg/kg, route intravenous; details: in vivo
[24] = AUC (0 to infinity) in healthy human subjects at 6 mg/kg, iv administered as 30 mins infusion every 24 hrs measured on day 4; assay type: ADME, organism-based; design: time infinity, dose 6 mg/kg, route intravenous; details: plasma
Homo sapiens [25] = test: Clearance in healthy human at 4 mg/kg, iv administered as single dose 30 mins infusion; assay type: ADME, organism-based; design: dose 4 mg/kg, route intravenous; details: in vivo, 0.5 h
[26] = Volume of distribution at steady state in morbidly obese adult human at 4 mg/kg, iv administered as single dose 30 mins infusion; assay type: ADME, organism-based; design: dose 4 mg/kg, route intravenous; details: in vivo, read-out: Vdss
[27] = Drug excretion in nonobese human at 4 mg/kg, iv administered as single dose 30 mins infusion; assay type: ADME, organism-based; design: dose 4 mg/kg, route intravenous; details: in vivo, read-out: Drug uptake
[28] = Clearance in healthy human subjects at 12 mg/kg, iv administered as 30 mins infusion every 24 hrs measured on day 1; assay type: ADME, organism-based; design: dose 12 mg/kg, route intravenous; details: in vivo
[29] = Unbound fraction in healthy human plasma at 8 mg/kg, iv administered as 30 mins infusion every 24 hrs measured on day 1; assay type: ADME, organism-based; design: dose 8 mg/kg, route intravenous
[30] = Cmax in healthy human at 8 mg/kg, iv administered as 30 mins infusion every 24 hrs measured on day 7; assay type: ADME, organism-based; design: dose 8 mg/kg, route intravenous; details: in vivo
Homo sapiens [31] = test: Unbound clearance in healthy human at 8 mg/kg, iv administered as 30 mins infusion every 24 hrs measured on day 1; assay type: ADME, organism-based; design: dose 8 mg/kg, route intravenous; details: in vivo
[32] = Plasma concentration in nonobese human subjects at 4 mg/kg, iv administered as single dose 30 mins infusion measured after 24 hrs; assay type: ADME, organism-based; design: dose 4 mg/kg, route intravenous
[33] = Clearance in healthy human at 4 mg/kg, iv administered as 30 mins infusion every 24 hrs measured on day 1; assay type: ADME, organism-based; design: dose 4 mg/kg, route intravenous; details: in vivo
[34] = Plasma protein binding in human after 0.5 hrs; assay type: ADME, cell-free; details: read-out: PPB (converted)
Procedure, shortened: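 Neutropenic-fever oncology patients received 6 mg/kg IV daptomycin; serum was drawn 0.5, 2 and 8 h after the end of infusion. Free drug was obtained by ultrafiltration (30,000-MW cutoff) and quantified by HPLC against a saline-matrix curve of 0.25–100 μg/ml, with total plasma drug also measured. Percent bound was (total − free)/total × 100; results are given as mean ± SD.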

Homo sapiens [35] = test: Apparent volume of distribution during terminal phase in healthy human subjects at 6 mg/kg, iv administered as 30 mins infusion every 24 hrs measured on day 1; assay type: ADME, organism-based; design: dose 6 mg/kg, route intravenous; details: in vivo
[36] = Half life in healthy human at 6 mg/kg, iv administered as 30 mins infusion every 24 hrs measured on day 1; assay type: ADME, organism-based; design: dose 6 mg/kg, route intravenous; details: in vivo
[37] = Cmax in healthy adult human at 6 mg/kg, iv administered as single dose 30 mins infusion; assay type: ADME, organism-based; design: dose 6 mg/kg, route intravenous; details: in vivo
[38] = Clearance in healthy human subjects at 10 mg/kg, iv administered as 30 mins infusion every 24 hrs measured on day 14; assay type: ADME, organism-based; design: dose 10 mg/kg, route intravenous; details: in vivo
[39] = AUC (0 to infinity) in nonobese adult human at 4 mg/kg, iv administered as single dose 30 mins infusion; assay type: ADME, organism-based; design: time infinity, dose 4 mg/kg, route intravenous; details: plasma
[40] = Cmax in healthy human subjects at 12 mg/kg, iv administered as 30 mins infusion every 24 hrs measured on day 4; assay type: ADME, organism-based; design: dose 12 mg/kg, route intravenous; details: in vivo
[41] = Half life in healthy human subjects at 6 mg/kg, iv administered as 30 mins infusion every 24 hrs measured on days 1-3; assay type: ADME, organism-based; design: dose 6 mg/kg, route intravenous; details: in vivo
[42] = Cmax in nonobese adult human at 4 mg/kg, iv administered as single dose 30 mins infusion; assay type: ADME, organism-based; design: dose 4 mg/kg, route intravenous; details: in vivo
[43] = Clearance in nonobese human at 4 mg/kg, iv administered as single dose 30 mins infusion; assay type: ADME, organism-based; design: dose 4 mg/kg, route intravenous; details: in vivo

Compound: CCCCCCCCCC(=O)N[C@@H](Cc1c[nH]c2ccccc12)C(=O)N[C@H](CC(N)=O)C(=O)N[C@@H](CC(=O)O)C(=O)N[C@@H]1C(=O)NCC(=O)N[C@@H](CCCN)C(=O)N[C@@H](CC(=O)O)C(=O)N[C@H](C)C(=O)N[C@@H](CC(=O)O)C(=O)NCC(=O)N[C@H](CO)C(=O)N[C@@H]([C@H](C)CC(=O)O)C(=O)N[C@@H](CC(=O)c2ccccc2N)C(=O)O[C@@H]1C
- Cmax [1]: 44000 ng/mL
- CL renal at 0.5 h [2]: 2.72 mL/h/kg
- half-life [3]: 534 min
- AUC(0-inf) [4]: 474 µg·h/mL
- half-life [5]: 504 min
- AUC(0-inf) [6]: 548 µg·h/mL
- Vd [7]: 0.15 L/kg
- Vd [8]: 0.11 L/kg
- clearance [9]: 0.165 mL/min/kg
- half-life [10]: 462 min
- Vd [11]: 0.095 L/kg
- concentration at 24 h [12]: 5880 ng/mL
- CL renal at 0.5 h [13]: 3.65 mL/h/kg
- Cmax [14]: 42300 ng/mL
- AUC(0-inf) [15]: 1010 µg·h/mL
- CL renal at 0.5 h [16]: 3.84 mL/h/kg
- AUC(0-inf) [17]: 1280 µg·h/mL
- half-life [18]: 444 min
- Vd [19]: 0.0992 L/kg
- half-life [20]: 464 min
- AUC(0-inf) [21]: 1090 µg·h/mL
- Cmax [22]: 106 µg/mL
- clearance [23]: 0.135 mL/min/kg
- AUC(0-inf) [24]: 632 µg·h/mL
- CL (Homo sapiens [25]): 9.84 mL/min
- Vd [26]: 0.18 L/kg
- dose excreted at 0.5 h [27]: 48.6%
- clearance [28]: 0.167 mL/min/kg
- fraction unbound at 1 day [29]: 0.09
- Cmax [30]: 133 µg/mL
- CL (Homo sapiens [31]): 50 mL/h/kg
- concentration at 24 h [32]: 3390 ng/mL
- clearance [33]: 0.16 mL/min/kg
- fraction unbound at 0.5 h [34]: 0.058
- Vd (Homo sapiens [35]): 0.1059 L/kg
- half-life [36]: 468 min
- Cmax [37]: 82 µg/mL
- clearance [38]: 0.125 mL/min/kg
- AUC(0-inf) [39]: 322 µg·h/mL
- Cmax [40]: 184 µg/mL
- half-life [41]: 456 min
- Cmax [42]: 46300 ng/mL
- clearance [43]: 0.17 mL/min/kg
